ChEMBL document CHEMBL4130601, “Oxygenated N-Acyl Alanine Methyl Esters (NAMEs) from the Marine Bacterium Roseovarius tolerans EL-164” (2018)
Converted amounts (≈) assume the structure as drawn. The source made the active and inactive calls. The rule behind the calls is not given here.

What was measured:
Staphylococcus carnosus = assay: Antibacterial activity against Staphylococcus carnosus DSM 20501 after 16 to 20 hrs by microdilution method; assay type: functional
Procedure, shortened: (§1)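 Samples were serially diluted from 2 mg/mL stocks and the cells added. Growth was 16−20 h at the optimal temperature (30 or 37 °C). MIC was taken as the lowest concentration with no visible growth.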

Escherichia coli = assay: Antibacterial activity against TolC-deficient Escherichia coli after 16 to 20 hrs by microdilution method; assay type: functional; procedure, shortened: as §1
Bacillus subtilis = assay: Antibacterial activity against Bacillus subtilis DSM 10 after 16 to 20 hrs by microdilution method; assay type: functional; procedure, shortened: as §1
Micrococcus luteus = assay: Antibacterial activity against Micrococcus luteus DSM 1790 after 16 to 20 hrs by microdilution method; assay type: functional; procedure, shortened: as §1
Pseudomonas putida [1] = assay: Induction of N-acyl-homoserinlactone-related quorum sensing activity in Pseudomonas putida F117 measured up to 5.5 hrs by fluorescence assay
Procedure, shortened: (§2)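 The sensor strain P. putida F117 (pKRC12) was grown overnight in Luria−Bertani medium with gentamycin (20 μg/mL) at 30 °C, shaking at 160 rpm. Test samples were added at different concentrations.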

Pseudomonas putida [2] = assay: Inhibition of N-acyl-homoserinlactone-related quorum sensing activity in Pseudomonas putida F117 at 5 uM measured up to 5.5 hrs by fluorescence assay; procedure, shortened: as §2
Staphylococcus aureus = assay: Antibacterial activity against Staphylococcus aureus Newman after 16 to 20 hrs by microdilution method; assay type: functional; procedure, shortened: as §1
Mucor hiemalis = assay: Antibacterial activity against Mucor hiemalis DSM 2656 after 16 to 20 hrs by microdilution method; assay type: functional
Procedure, shortened: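 The fungus, in mid-log phase, was diluted to about 5 × 10⁵ to 5 × 10⁶ cfu/mL final in Myc medium (1% phytone peptone, 1% glucose, 50 mM HEPES, pH 7.0). Samples were serially diluted from 2 mg/mL stocks. Growth was 16−20 h at 30 or 37 °C. MIC was taken as the lowest concentration with no visible growth.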

MIC (Staphylococcus carnosus)	MIC (Escherichia coli)	MIC (Bacillus subtilis)	MIC (Micrococcus luteus)	Activity (Pseudomonas putida [1])	inhibition (Pseudomonas putida [2])	MIC (Staphylococcus aureus)	MIC (Mucor hiemalis)	SMILES
8 µg/mL (≈ 22.6 µM)	16 µg/mL (≈ 45.3 µM)	16 µg/mL (≈ 45.3 µM)	16 µg/mL (≈ 45.3 µM)					CCCCCC/C=C\CCCCCC(=O)CC(=O)N[C@@H](C)C(=O)OC
				inactive	inactive			CCCCCC/C=C\CCCCCCCC(=O)N[C@@H](C)C(=O)OC
	8 to 16 µg/mL (≈ 22.5 to 45 µM)		32 to 64 µg/mL (≈ 90 to 180 µM)	inactive	inactive	32 to 64 µg/mL (≈ 90 to 180 µM)	32 to 64 µg/mL (≈ 90 to 180 µM)	COC(=O)[C@H](C)NC(=O)CCCCCCC/C=C\CCCCCCO
16 µg/mL (≈ 45 µM)	16 µg/mL (≈ 45 µM)	128 µg/mL (≈ 360 µM)	8 µg/mL (≈ 22.5 µM)					CCCCCC/C=C\CCCCCC(O)CC(=O)N[C@@H](C)C(=O)OC (stereo partly specified)
